In publication PMC7274092 (Nature biomedical engineering, 2020):

Legend:
[1] = Diffusion-ordered NMR spectroscopy; type: physicochemical; details: approximated from DOSY diffusion rate by the Stokes-Einstein relationship
liver and kidney = assay: Biocompatibility of CB[7]-PEG in healthy rats; type: in vivo, Sprague Dawley rats; details: s.c. 0.2 mg/kg once daily for six weeks, n=4
Method in brief: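 Healthy 10-week-old Sprague Dawley rats (n=4) received CB[7]-PEG at 0.2 mg/kg s.c. in PBS (pH 7.4) once daily for six weeks. […] Blood chemistry was run on an automated analyzer from samples taken on days 14, 28 and 42. At endpoint, liver and kidney were collected for single-blinded histopathology.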

[2] = insulin hexamer, for comparison; cited from earlier work

Compound	hydrodynamic radius (Rh) [1]	further results
CC[C@H](C)[C@H](NC(=O)[C@@H]1CCCN1C(=O)CNC(=O)[C@H](Cc1ccccc1)NC(=O)[C@H](CC(N)=O)NC(=O)[C@H](CC(N)=O)NC(=O)[C@H](CO)NC(=O)[C@H](CO)NC(=O)[C@H](Cc1c[nH]cn1)NC(=O)[C@@H](NC(=O)[C@H](CC(C)C)NC(=O)[C@H](Cc1ccccc1)NC(=O)[C@H](CC(N)=O)NC(=O)[C@H](C)NC(=O)[C@H](CC(C)C)NC(=O)[C@H](CCCNC(=N)N)NC(=O)[C@H](CCC(N)=O)NC(=O)[C@@H](NC(=O)[C@H](C)NC(=O)[C@@H]1CSSC[C@H](NC(=O)[C@@H](N)CCCCN)C(=O)N[C@@H](CC(N)=O)C(=O)N[C@@H]([C@@H](C)O)C(=O)N[C@@H](C)C(=O)N[C@@H]([C@@H](C)O)C(=O)N1)[C@@H](C)O)C(C)C)C(=O)N[C@@H](CC(C)C)C(=O)N1CCC[C@H]1C(=O)N1CCC[C@H]1C(=O)N[C@H](C(=O)N[C@@H](CC(N)=O)C(=O)N[C@H](C(=O)NCC(=O)N[C@@H](CO)C(=O)N[C@@H](CC(N)=O)C(=O)N[C@H](C(=O)N[C@@H](Cc1ccc(O)cc1)C(N)=O)[C@@H](C)O)C(C)C)[C@@H](C)O [pramlintide]	1.2 nm	
cucurbit[7]uril-conjugated polyethylene glycol [CB[7]-PEG]		blood chemistry and liver/kidney histopathology vs untreated controls (liver and kidney): No differences
insulin aspart	~2.2 nm	
insulin hexamer: hexameric association state of insulin		hydrodynamic radius [2]: approximately 2.8 nm
